Assay results taken from ChEMBL document CHEMBL1141336, “Isolation and structure elucidation of kadlongilactones C-F from Kadsura longipedunculata by NMR spectroscopy and DFT computational methods” (J Nat Prod, 2007).
Counter-ions that a name gives are not always drawn.

Legend:
A549 = assay: Cytotoxicity against human A549 cells after 72 hrs by SRB assay; type: functional, cell-based; conditions: A549, 72 h
In short: (§1)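 Adherent tumour cells were seeded in 96-well plates 24 h before dosing and exposed continuously to a series of compound concentrations for 72 h. Cells were then fixed and stained with sulforhodamine B to read out cytotoxicity.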

K562 = assay: Cytotoxicity against human K562 cells after 72 hrs by trypan blue exclusion method; conditions: K562, 72 h
HT-29 = assay: Cytotoxicity against human HT29 cells after 72 hrs by SRB assay; type: functional, cell-based; conditions: HT-29, 72 h; in short: as §1

SMILES | IC50 (A549) [nM] | IC50 (K562) [nM] | IC50 (HT-29) [nM]
CC(=O)[C@]1(N)Cc2c(O)c3c(c(O)c2[C@@H](O[C@H]2C[C@H](O)[C@H](O)CO2)C1)C(=O)c1ccccc1C3=O [AMRUBICIN HYDROCHLORIDE] | 820 | 1260 | 4360
CC1=C[C@@H]2CC3=C([C@H](O)C[C@]4(C)[C@H]3C[C@]3(O)C=C5C=CC(=O)OC(C)(C)[C@@H]5CC[C@@H]43)[C@H](C)[C@@H]2OC1=O [KADLONGILACTONE A] | 1240 | 3440 | 1440
CO[C@@H]1C[C@]2(C)[C@@H](C[C@]3(O)C=C4C=CC(=O)OC(C)(C)[C@@H]4CC[C@@H]23)C2=C1[C@H](C)[C@@H]1OC(=O)C(C)=C[C@@H]1C2 [KADLONGILACTONE C] | 1450 | 3610 | 2080
CC1=C[C@@H]2CC3=C([C@@H](O)C[C@]4(C)[C@H]3C[C@]3(O)C=C5C=CC(=O)OC(C)(C)[C@@H]5CC[C@@H]43)[C@H](C)[C@@H]2OC1=O [KADLONGILACTONE D] | 490 | 1920 | 1640
CO[C@H]1C[C@]2(C)[C@@H](C[C@]3(O)C=C4C=CC(=O)OC(C)(C)[C@@H]4CC[C@@H]23)C2=C1[C@H](C)[C@@H]1OC(=O)C(C)=C[C@@H]1C2 [KADLONGILACTONE E] | 880 | 3350 | 1320
